Source: PubChem (several laboratories)
FXIIa inh – blocks human coagulation factor XIIa protease activity; inhibition, % at 5 µM; AID 800; P00748; purified FXIIa, Boc-QGR-AMC fluorogenic substrate, 2 h; actives 0.3% (n = 220,000); in the data active = inhibition above about 40%
Target sequence (P00748 20-372 limits assumed): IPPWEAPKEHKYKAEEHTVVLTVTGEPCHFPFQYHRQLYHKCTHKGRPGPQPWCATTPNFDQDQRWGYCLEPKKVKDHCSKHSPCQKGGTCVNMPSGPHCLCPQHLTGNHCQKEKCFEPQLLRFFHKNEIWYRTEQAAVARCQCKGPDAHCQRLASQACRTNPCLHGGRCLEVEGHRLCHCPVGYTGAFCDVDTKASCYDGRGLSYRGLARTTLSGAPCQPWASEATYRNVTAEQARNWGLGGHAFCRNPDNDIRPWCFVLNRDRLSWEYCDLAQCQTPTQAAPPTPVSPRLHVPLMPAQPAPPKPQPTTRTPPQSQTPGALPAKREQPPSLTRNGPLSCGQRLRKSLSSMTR
Target sequence (P00748 373-615 limits assumed): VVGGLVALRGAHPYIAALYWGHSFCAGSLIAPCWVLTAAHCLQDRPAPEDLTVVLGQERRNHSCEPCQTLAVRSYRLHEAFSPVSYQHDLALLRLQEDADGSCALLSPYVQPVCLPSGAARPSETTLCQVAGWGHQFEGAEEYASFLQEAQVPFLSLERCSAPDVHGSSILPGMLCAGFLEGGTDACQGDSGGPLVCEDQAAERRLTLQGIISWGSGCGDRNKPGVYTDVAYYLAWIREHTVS
m-calpain inh – inhibitors of pig calpain II; purified calpain II, fluorogenic peptide substrate, 30 min; inhibition, % at 16 µM; actives 0.37% (n = 220,000);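 active = inhibition above about 50%, limit read from the data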
thrombin 1536 – inhibitors of human thrombin | P00734 | alpha-thrombin, Boc-VPR-AMC fluorogenic substrate cleavage | inhibition, % at 5 µM | actives 0.26% (n = 220,000);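 active = inhibition at or above 40%; inactive = inhibition below 40%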
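signal = AMC fluorescence, 355/460 nm | material = human alpha-thrombin enzyme | control set = enzyme without compound as high, wells lacking enzyme as low | times = reaction at room temperature | read-out basis = percent inhibition scaled between no-compound controls and no-enzyme blanks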
KLK5 inh – blocks human kallikrein 5 protease activity; recombinant hK5, fluorogenic AMC substrate cleavage; inhibition, % at 5 µM; actives 0.59% (n = 210,000); AID 873;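 active = inhibition of 40% or more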
FXIa inh 1536 – factor XIa (human) inhibition | P03951 | purified FXIa, Boc-Glu-Ala-Arg-AMC fluorogenic substrate | inhibition, % at 5 µM | actives 0.14% (n = 220,000) | AID 798;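 active = inhibition of at least 40%; inactive = inhibition below 40%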;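 note: fluorescence of freed AMC excited at 355 nm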
Each line names hits and unclear results; the compound was inactive in the other large screens; ! = not confirmed by another sample. An excerpt weighted towards active compounds, which were near 1.4% of everything screened.

COc1cccc(/C=C(/C(=O)OCC(N)=O)c2ccccc2)c1	none
CC(C)(C)NC(=O)c1oc2ccccc2c1COc1ccccc1	none
COc1cccc(-c2csc(N3CCN(C(=S)Nc4ccccc4)CC3)n2)c1	KLK5 inh 112
CC(=O)N1CCN(CC(=O)Nc2cccc(S(=O)(=O)N3CCCCCC3)c2)CC1	none
CCS(=O)(=O)c1ccc(S(=O)(=O)CC)s1	m-calpain inh 52
CCCCCCCCCC(=O)N1c2ccccc2NC(=O)C1CC(=O)Nc1ccc(C(=O)O)cc1 (stereo unspecified)	m-calpain inh 53.2
CCCSc1nnc(NC(=O)Nc2ccc(F)cc2)s1	none
c1ccc(Cc2cc[n+](Cc3ccccn3)cc2)cc1	none
COc1ccc(/C=C/C(=O)N2CCN(S(=O)(=O)c3ccccc3)CC2)cc1OC	KLK5 inh 48
CCOc1cc(NC(=S)NCCCN2CCOCC2)c(OCC)cc1NC(=O)c1ccccc1	none (no result: KLK5 inh)
CC(=O)NC(=S)Nc1ccc(NC(=O)c2cccnc2Cl)cc1	none
COc1ccc(Cn2nnnc2C(c2cc(OC)ccc2OC)N2CCC(C(N)=O)CC2)cc1 (stereo unspecified)	KLK5 inh 70
COc1cc(Cl)c(C)cc1NC(=O)CSc1ccc(C)cc1	none
O=C(Cn1cc(C(=O)c2ccco2)c2ccccc21)Nc1ccccc1	m-calpain inh 61
Cn1c(=O)c2c(nc(NCc3ccccc3)n2C)n(C)c1=O	none
CC(=O)Nc1ccc(SCC(=O)Nc2cc(C)on2)cc1	none (no result: FXIIa inh)
Cc1nc2c(O)cccc2cc1CO	none
CNNC(=S)Nc1cccc(SC)c1	none
CN(C)c1cc[n+](CC(=O)c2ccc(-c3ccccc3)cc2)cc1	none
COc1ccc2[nH]c3c(NCCCN4CCCC4=O)ncnc3c2c1	KLK5 inh 54
Cc1ccc(Nc2nc(-c3ccc(S(=O)(=O)N4CCOCC4)cc3)cs2)cc1Cl	m-calpain inh 60
CC(=O)Nc1nc(COc2ccccc2)cs1	none
NC[C@@H]1O[C@H](O[C@H]2[C@@H](O)[C@H](O[C@@H]3[C@@H](O)[C@H](N)C[C@H](N)[C@H]3O[C@H]3O[C@H](CO)[C@@H](O)[C@H](O)[C@H]3N)O[C@@H]2CO)[C@H](N)[C@@H](O)[C@@H]1O	none (no result: FXIIa inh, thrombin 1536, KLK5 inh, FXIa inh 1536)
CCOC(=O)N1CCN(C(=O)c2ccccc2NC(=O)c2ccc(F)cc2)CC1	KLK5 inh 58
O=S(=O)(CCNCc1cccs1)c1ccc(Cl)cc1	KLK5 inh 50
CCCCS(=O)(=O)c1sc2nc3c(cc2c1N)CCCC3	KLK5 inh 42
CN1CCN(C(=O)c2ccc(C(F)(F)F)cc2)CC1	KLK5 inh 46
CCOc1cc(NC(=S)NCCCN2CCOCC2)c(OCC)cc1NC(=O)c1ccc(C)cc1	FXIIa inh 52.1, KLK5 inh 40.8
NNC(=O)c1sc2cc(C(F)(F)F)cnc2c1-c1cccnc1	none (no result: KLK5 inh)
CC(C)(C)c1ccc(OCc2nc(-c3ccccn3)no2)c(Br)c1	KLK5 inh 44
CC(=O)c1cccc(NC(=O)c2ccc(N(Cc3ccccc3)S(C)(=O)=O)cc2)c1	none
O=C(O)c1ccc(F)c(S(=O)(=O)Nc2ccccc2Cl)c1	KLK5 inh 86
C=C(C)C(=O)Nc1cccc(C2=NOC3(C2)C[C@H](C(N)=O)N(C(=O)CC)C3)c1 (stereo partly specified)	FXIIa inh 55
COc1cccc(C(=O)SC2=NCCS2)c1	KLK5 inh 60
Cn1c(Sc2ccc(C(F)(F)F)cc2[N+](=O)[O-])nnc1-c1ccccc1	KLK5 inh 51
COC(=O)c1[nH]c2cc(C)ccc2c1NC(=O)CN1CCc2cc(OC)c(OC)cc2C1	KLK5 inh 97
COc1ccccc1-c1nnc(NC(=O)C(C)SC2=NCCS2)s1 (stereo unspecified)	KLK5 inh 53
Cc1cc2c3c(c1)C(C)CC(C)(C)N3C(=O)C2=C(C#N)C#N (stereo unspecified)	none
CC(C)C(NC(=O)CC12CC3CC(CC(C3)C1)C2)C(=O)O (stereo unspecified)	FXIIa inh 47
C=CCOC(=O)c1sc(NC(=O)c2ccc(OC)cc2)nc1C	none
O=C(NCCO)/C(=C\c1ccc(Br)cc1)NC(=O)c1cccs1	none
COc1cc(S(=O)(=O)N2CCOCC2)ccc1NC(=O)COC(=O)c1ccccn1	thrombin 1536 70
COc1ccc(-c2csc(C3=C(O)CN(C(C)C)C3=N)n2)cc1OC	none (no result: FXIIa inh)
CCOC(=O)c1c(CSC(=N)N)n(-c2ccccc2)c2cc(Br)c(OC(C)=O)cc12	none
O=C(c1ccc(-c2ccc(Cl)cc2)o1)N1CCN(c2ccc([N+](=O)[O-])cc2Cl)CC1	none
CCOC(=O)C1(Cc2ccc(Cl)cc2)CCN(C(=O)c2cnc(C)cn2)CC1	none
CC12CCC(C(=O)NNc3ccccc3)(OC1=O)C2(C)C (stereo unspecified)	none
COc1ccc(CCc2nc(C)ccc2O)cc1	KLK5 inh 44!
CC(C)(C)c1csc(N/N=C/c2cccnc2)n1	m-calpain inh 51
C=CCn1c(SCC(=O)N2CCN(c3ccccc3)CC2)nnc1-c1ccco1	none
CN1CCN(NC(=O)c2cccc(Br)c2)CC1	none
CSc1cccc(NC(=O)Nc2nc3c(C)cccc3s2)c1	none
COc1ccc(-c2nn(-c3ccccc3)cc2C2CC(c3cccs3)=NN2C(=O)CCC(=O)O)cc1 (stereo unspecified)	none
Cc1ccc2cc([N+](=O)[O-])ccc2n1	none
CCCCOc1ccc(Nc2cc(Cl)ccc2C(=O)O)cn1	none
COc1ccc(-c2nc(SC)n(C(=O)c3ccco3)n2)cc1	thrombin 1536 80
Cc1nnc(SCCn2c(N3CCN(C)CC3)nc3c2c(=O)[nH]c(=O)n3C)s1	none
COc1ccccc1NC(=O)/C=C\C(=O)O	m-calpain inh 77
O=C(NCCO[N+](=O)[O-])c1cccnc1	none (no result: FXIIa inh, thrombin 1536, KLK5 inh, FXIa inh 1536)
CCCSc1nnc(NC(=O)Nc2ccc(C)cc2)s1	KLK5 inh 51.8
COc1ccccc1/C=N\N=C(\N)c1ccccn1	none
O=C(C[n+]1cccc(CNC(=O)c2ccc(OC(F)F)cc2)c1)Nc1cc(C(F)(F)F)ccc1Cl	KLK5 inh 61
Cc1cc(N2C(=O)C3CCC(c4ccccc4)CC3C2=O)no1 (stereo unspecified)	none
CN1CCN(c2ccc(NC(=O)c3ccc(C#N)cc3F)cc2Cl)CC1	none
O=C(Nc1nc(-c2cccs2)cs1)c1ccco1	thrombin 1536 62
CSc1nc2ccc(Cl)cc2[nH]1	none
O=C(NCc1ccco1)c1scc2c1OCCO2	FXIIa inh 42.9
COc1cc(/C=c2\s/c(=C\C(=O)C(C)(C)C)[nH]c2=O)cc(OC)c1OC	KLK5 inh 47
